Assays:
[1] = Half life in Sprague-Dawley rat at 2 mg/kg, iv; assay type: ADME, organism-based; parameters: dose 2 mg/kg, route intravenous; settings: in vivo
[2] = Oral bioavailability in Sprague-Dawley rat at 2 mg/kg; assay type: ADME, organism-based; settings: in vivo
[3] = Clearance in Sprague-Dawley rat at 2 mg/kg, iv; assay type: ADME, organism-based; parameters: dose 2 mg/kg, route intravenous; settings: in vivo
[4] = AUC (0 to infinity) in Sprague-Dawley rat at 2 mg/kg, po; assay type: ADME, organism-based; parameters: time infinity, dose 2 mg/kg, route oral; settings: plasma
[5] = Plasma protein binding in human by ultrafiltration method; assay type: ADME, cell-free; settings: read-out: PPB (converted)
THP-1 = test: Inhibition of LPS-induced TNFalpha production in human THP1 cells after 3 hrs; assay type: functional, cell-based
How it was run: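 THP-1 cells at 1.5 x 10^6/mL in RPMI 1640, 10% heat-inactivated FBS, NEAA, 30 μM βME. 3-fold serial compound dilutions in DMSO, then LPS stimulation for 3 h at 37 C, 5% CO2. Secreted TNF-alpha read by electrochemiluminescent immunoassay; percent of DMSO control; IC50 is the mean of at least three independent curves.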

[6] = Volume of distribution at steady state in Sprague-Dawley rat at 2 mg/kg, iv; assay type: ADME, organism-based; parameters: dose 2 mg/kg, route intravenous; settings: in vivo, read-out: Vdss
[7] = Plasma protein binding in rat by ultrafiltration method; assay type: ADME, cell-free; settings: read-out: PPB (converted)
Blood = test: Inhibition of IL-8 production in TNFalpha challenged human whole blood after 16 to 18 hrs; assay type: functional, tissue-based
How it was run: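 Heparinized blood from healthy nonmedicated donors, 50% final in RPMI 1640 with 10% human AB serum. Ten-point compound titration preincubated 1 h at 37 C, 5% CO2, then TNF-alpha 1 nM final added for 16-18 h. Plasma IL-8 measured by electrochemiluminescent antibody sandwich assay; IC50 is the mean of at least three independent dose-response curves.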

[8] = molecular target: T1, Mitogen-activated protein kinase 14 (Homo sapiens, UniProt Q16539); test: Inhibition of human recombinant p38alpha-mediated […] phosphorylation after 1 hr by HTRF assay
[9] = molecular target: Vascular endothelial growth factor receptor 2 (Homo sapiens, UniProt P35968); test: Binding affinity to Kdr by scintillation proximity assay
[10] = molecular target: T1, Mitogen-activated protein kinase 14; test: Binding affinity to p38alpha by scintillation proximity assay
[11] = molecular target: Mast/stem cell growth factor receptor Kit (Homo sapiens, UniProt P10721); test: Binding affinity to c-Kit by scintillation proximity assay
[12] = molecular target: Tyrosine-protein kinase Lck (Homo sapiens, UniProt P06239); test: Binding affinity to Lck by scintillation proximity assay
[13] = molecular target: T2, Nuclear receptor subfamily 1 group I member 2 (Homo sapiens, UniProt O75469); test: Transactivation of human PXR expressed in HepG2 cells after 24 hrs by luciferase reporter gene assay; assay type: cell-based; settings: hepg2, 24 h
T2 sequence (O75469 whole entry): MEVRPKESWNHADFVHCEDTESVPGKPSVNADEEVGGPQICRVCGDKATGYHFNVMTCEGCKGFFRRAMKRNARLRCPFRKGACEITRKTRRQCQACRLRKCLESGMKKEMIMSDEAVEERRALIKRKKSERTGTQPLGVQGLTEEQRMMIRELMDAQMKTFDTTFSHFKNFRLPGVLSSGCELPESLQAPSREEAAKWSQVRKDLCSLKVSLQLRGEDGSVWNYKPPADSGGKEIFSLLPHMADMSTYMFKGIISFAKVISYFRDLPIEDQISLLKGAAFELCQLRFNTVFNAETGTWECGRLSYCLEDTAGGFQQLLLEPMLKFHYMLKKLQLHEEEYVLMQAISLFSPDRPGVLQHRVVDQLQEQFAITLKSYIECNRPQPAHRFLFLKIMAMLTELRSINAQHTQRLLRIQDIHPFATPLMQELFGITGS
How it was run: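 HepG2 cells transfected with a CYP3A4-promoter luciferase reporter and human PXR cDNA. Compound added from DMSO stocks to final 2 and 10 μM in buffer and incubated 24 h. Luciferase activity read by chemiluminescence and reported as percent of the rifampin (10 μM) positive control.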

Cytochrome P450 3A4 = Cytochrome P450 3A4 (Homo sapiens, UniProt P08684); test: Inhibition of CYP3A4; assay type: ADME
in vitro [14] = settings: human, Caco-2
in vitro [15] = settings: human, Caco-2; remark: listed apart in the source
[16] = Homo sapiens, THP-1, 3 h, read-out: IC50
[17] = Homo sapiens, Blood, read-out: IC50

Sequence of Vascular endothelial growth factor receptor 2 (P35968 whole entry): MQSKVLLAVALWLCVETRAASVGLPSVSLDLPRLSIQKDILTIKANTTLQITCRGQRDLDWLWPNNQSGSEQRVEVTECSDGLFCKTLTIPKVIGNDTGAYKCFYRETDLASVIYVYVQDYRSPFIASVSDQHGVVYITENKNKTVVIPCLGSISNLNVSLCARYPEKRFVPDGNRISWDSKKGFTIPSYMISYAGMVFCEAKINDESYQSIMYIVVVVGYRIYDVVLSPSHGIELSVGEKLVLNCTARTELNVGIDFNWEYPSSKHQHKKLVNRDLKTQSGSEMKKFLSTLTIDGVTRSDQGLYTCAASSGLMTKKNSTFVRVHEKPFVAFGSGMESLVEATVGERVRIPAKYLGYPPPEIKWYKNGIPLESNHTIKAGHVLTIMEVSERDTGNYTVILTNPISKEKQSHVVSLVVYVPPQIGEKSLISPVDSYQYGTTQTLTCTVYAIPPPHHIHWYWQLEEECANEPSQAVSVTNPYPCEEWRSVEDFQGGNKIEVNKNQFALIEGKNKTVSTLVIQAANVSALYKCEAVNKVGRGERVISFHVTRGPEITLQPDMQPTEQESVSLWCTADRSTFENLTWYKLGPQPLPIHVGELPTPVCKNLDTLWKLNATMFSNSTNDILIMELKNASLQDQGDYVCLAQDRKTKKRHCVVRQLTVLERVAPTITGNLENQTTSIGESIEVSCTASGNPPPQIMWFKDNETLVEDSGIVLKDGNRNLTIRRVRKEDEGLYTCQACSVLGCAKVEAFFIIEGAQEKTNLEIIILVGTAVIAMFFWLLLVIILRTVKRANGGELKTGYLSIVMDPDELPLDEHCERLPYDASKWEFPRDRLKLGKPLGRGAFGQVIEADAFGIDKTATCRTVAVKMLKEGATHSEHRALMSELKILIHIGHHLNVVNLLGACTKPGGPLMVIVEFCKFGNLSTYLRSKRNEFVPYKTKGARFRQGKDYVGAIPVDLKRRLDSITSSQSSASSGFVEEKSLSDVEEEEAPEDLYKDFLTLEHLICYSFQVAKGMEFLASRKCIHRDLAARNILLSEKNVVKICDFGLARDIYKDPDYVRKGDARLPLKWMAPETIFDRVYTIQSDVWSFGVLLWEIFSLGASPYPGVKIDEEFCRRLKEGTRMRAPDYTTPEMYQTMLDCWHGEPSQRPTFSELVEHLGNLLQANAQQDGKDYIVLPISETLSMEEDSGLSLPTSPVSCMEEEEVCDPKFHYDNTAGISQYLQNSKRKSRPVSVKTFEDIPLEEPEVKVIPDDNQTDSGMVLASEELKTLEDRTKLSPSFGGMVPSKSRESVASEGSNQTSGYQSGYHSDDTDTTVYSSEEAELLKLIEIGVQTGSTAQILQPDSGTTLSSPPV
T1 sequence (Q16539 whole entry): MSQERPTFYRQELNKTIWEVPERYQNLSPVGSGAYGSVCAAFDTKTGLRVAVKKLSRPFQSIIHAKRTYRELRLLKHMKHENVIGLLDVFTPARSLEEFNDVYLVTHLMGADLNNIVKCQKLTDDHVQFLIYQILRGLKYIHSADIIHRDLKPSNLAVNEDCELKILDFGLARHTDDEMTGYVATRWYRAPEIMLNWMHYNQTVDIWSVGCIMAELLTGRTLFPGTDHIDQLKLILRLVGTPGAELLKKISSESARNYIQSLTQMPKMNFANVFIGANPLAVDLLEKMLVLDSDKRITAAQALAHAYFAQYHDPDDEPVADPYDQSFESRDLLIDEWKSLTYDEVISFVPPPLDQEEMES
Sequence of Mast/stem cell growth factor receptor Kit (P10721 whole entry): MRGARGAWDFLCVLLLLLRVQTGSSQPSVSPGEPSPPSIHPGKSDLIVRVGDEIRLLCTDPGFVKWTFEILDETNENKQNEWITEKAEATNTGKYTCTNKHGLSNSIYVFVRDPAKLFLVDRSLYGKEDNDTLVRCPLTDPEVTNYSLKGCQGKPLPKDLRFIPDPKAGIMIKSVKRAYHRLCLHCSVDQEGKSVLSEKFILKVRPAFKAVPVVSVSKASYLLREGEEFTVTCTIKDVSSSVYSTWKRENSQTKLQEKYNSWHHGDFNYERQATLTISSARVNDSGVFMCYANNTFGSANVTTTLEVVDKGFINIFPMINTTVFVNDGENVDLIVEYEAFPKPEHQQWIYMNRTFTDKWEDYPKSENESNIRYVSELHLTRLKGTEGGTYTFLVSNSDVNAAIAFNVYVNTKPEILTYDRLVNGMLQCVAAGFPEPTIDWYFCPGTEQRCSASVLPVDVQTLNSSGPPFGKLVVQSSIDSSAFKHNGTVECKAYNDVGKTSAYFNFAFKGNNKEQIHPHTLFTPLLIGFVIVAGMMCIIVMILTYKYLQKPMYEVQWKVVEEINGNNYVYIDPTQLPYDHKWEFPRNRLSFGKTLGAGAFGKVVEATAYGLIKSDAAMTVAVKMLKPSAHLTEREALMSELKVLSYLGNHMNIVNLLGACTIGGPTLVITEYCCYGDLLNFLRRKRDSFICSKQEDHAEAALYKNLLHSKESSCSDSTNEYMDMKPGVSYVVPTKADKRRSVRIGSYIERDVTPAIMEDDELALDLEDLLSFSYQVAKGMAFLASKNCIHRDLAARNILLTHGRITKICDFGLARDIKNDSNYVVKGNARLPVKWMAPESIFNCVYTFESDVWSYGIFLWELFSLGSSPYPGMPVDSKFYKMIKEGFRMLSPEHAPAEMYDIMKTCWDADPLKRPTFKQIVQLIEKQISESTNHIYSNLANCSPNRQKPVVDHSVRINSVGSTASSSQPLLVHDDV
Sequence of Tyrosine-protein kinase Lck (P06239 whole entry): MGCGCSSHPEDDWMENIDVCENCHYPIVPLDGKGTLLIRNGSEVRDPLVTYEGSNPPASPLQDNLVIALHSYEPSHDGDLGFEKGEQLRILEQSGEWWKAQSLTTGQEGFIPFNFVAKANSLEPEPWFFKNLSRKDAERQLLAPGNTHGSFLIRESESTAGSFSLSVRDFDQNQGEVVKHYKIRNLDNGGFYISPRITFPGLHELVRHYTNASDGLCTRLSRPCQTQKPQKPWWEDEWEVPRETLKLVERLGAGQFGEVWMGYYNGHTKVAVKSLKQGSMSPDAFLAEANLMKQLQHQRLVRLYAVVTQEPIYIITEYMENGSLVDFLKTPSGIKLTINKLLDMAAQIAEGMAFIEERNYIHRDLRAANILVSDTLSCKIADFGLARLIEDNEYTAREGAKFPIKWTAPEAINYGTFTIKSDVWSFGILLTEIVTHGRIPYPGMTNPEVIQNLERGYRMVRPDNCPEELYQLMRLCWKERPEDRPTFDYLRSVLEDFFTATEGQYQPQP
Sequence of Cytochrome P450 3A4 (P08684 whole entry): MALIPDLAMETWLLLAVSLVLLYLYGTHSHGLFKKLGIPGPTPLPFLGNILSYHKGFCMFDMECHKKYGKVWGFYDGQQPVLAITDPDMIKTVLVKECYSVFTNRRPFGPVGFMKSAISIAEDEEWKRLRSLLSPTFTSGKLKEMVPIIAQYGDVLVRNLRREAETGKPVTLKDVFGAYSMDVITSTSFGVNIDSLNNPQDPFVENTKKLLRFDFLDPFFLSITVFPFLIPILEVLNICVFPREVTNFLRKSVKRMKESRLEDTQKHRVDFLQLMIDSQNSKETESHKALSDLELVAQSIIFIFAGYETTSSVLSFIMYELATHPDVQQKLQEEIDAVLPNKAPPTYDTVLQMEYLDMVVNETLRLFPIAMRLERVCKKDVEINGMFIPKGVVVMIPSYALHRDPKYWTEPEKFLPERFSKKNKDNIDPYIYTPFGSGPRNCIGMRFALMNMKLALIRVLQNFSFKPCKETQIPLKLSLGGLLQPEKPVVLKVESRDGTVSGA

Row | SMILES | half-life [1] | bioavailability [2] | clearance [3] | AUC(0-inf) [4] | IC50 (THP-1; [16]) | Vd [6] | IC50 (Blood; [17]) | Ki [8] | other results
1 | Cn1c(=O)c(-c2cc(C(=O)NC3CC3)ccc2Cl)cc2cnn(-c3c(F)cccc3F)c21 | 378 min | 73% | 2.75 mL/min/kg | 8860 ng·h/mL | 0.9 nM | 1.47 L/kg | – | – | fraction unbound [5]: 0.038; fraction unbound [7]: 0.032
2 | Cc1ccc(C(=O)NC2CC2)cc1-c1cc2cnn(-c3ncccc3C(F)(F)F)c2n(C)c1=O | – | – | – | – | 14.4 nM | – | 24 nM | 2.3 nM | –
3 | Cc1ccc(C(=O)O)cc1-c1cc2cnn(-c3c(F)cccc3F)c2n(C)c1=O | – | – | – | – | 631 nM | – | > 2500 nM | 458 nM | –
4 | Cc1ccc(C(=O)NC2CC2)cc1-c1cc2cnn(-c3ccccc3F)c2n(C)c1=O | – | – | – | – | – | – | – | – | Kd [9]: 40 µM; Kd [10]: 0.18 nM; Kd [11]: 1700 nM; Kd [12]: 40 µM
5 | Cc1ccc(C(N)=O)cc1-c1cc2cnn(-c3c(F)cccc3F)c2n(C)c1=O | 144 min | 37% | 5.2 mL/min/kg | 2390 ng·h/mL | 3.9 nM | 1.1 L/kg | 6.4 nM | 1.5 nM | –
6 | CNc1noc2c(-c3cc4cnn(-c5c(F)cccc5F)c4n(C)c3=O)c(C)ccc12 | 210 min | 27% | 17.6 mL/min/kg | 515 ng·h/mL | – | 1.89 L/kg | – | 2 nM | IC50 (Blood): 5.4 nM; IC50 (THP-1; thp-1): 1.2 nM
7 | Cc1ccc(C(=O)NC2CC2)cc1-c1cc2cnn(-c3cc(F)ccc3F)c2n(C)c1=O | 132 min | 10% | 4.12 mL/min/kg | 782 ng·h/mL | 1.6 nM | 0.955 L/kg | 3.7 nM | 1.9 nM | –
8 | Cc1ccc(C(=O)NC2CC2)cc1-c1cc2c(C)nn(-c3c(F)cccc3F)c2n(C)c1=O | – | – | – | – | 2.7 nM | – | 40 nM | 8 nM | –
9 | CCn1c(=O)c(-c2cc(C(=O)NC3CC3)ccc2C)cc2cnn(-c3ccc(F)cc3F)c21 | – | – | – | – | 0.5 nM | – | 2.4 nM | 0.6 nM | Activity [13]: Not Active; IC50 (Cytochrome P450 3A4): 1600 nM
10 | Cc1ccc(C(=O)NC2CC2)cc1-c1ccc2c(-c3ccccc3F)nncc2c1 | – | – | – | – | – | – | – | – | Kd [9]: 0.32 µM; Kd [10]: 0.05 nM; Kd [11]: 2.4 nM; Kd [12]: 0.53 µM
11 | Cc1ccc(C(=O)NC2CC2)cc1-c1cc2cnn(-c3ccc(F)cc3F)c2n(C)c1=O | 462 min | 73% | 2.88 mL/min/kg | 5120 ng·h/mL | 1.5 nM | 1.69 L/kg | 3.9 nM | – | Papp A→B (in vitro [14]): 20 ×10⁻⁶ cm/s; Kd [9]: 40 µM; fraction unbound [5]: 0.07; Papp B→A (in vitro [15]): 29 ×10⁻⁶ cm/s; fraction unbound [7]: 0.075; Kd [11]: 13000 nM; Kd [12]: 40 µM
12 | Cc1ccc(C(=O)Nc2ccon2)cc1-c1cc2cnn(-c3c(F)cccc3F)c2n(C)c1=O | – | – | – | – | 0.3 nM | – | 1.5 nM | 1 nM | –
13 | Cc1ccc(C(=O)NC2CC2)cc1-c1cc2cnn(-c3ccccc3C)c2n(C)c1=O | – | – | – | – | 4 nM | – | 12.1 nM | 1.9 nM | –
14 | Cc1ccc(C(=O)NC2(C)CC2)cc1-c1cc2cnn(-c3c(F)cccc3F)c2n(C)c1=O | – | – | – | – | 2.7 nM | – | 11 nM | 1.7 nM | –
15 | Cc1c(F)cc(C(=O)NC2CC2)cc1-c1cc2cnn(-c3c(F)cccc3F)c2n(C)c1=O | – | – | – | – | 0.4 nM | – | 1.7 nM | 0.8 nM | –
16 | Cc1ccc(C(=O)NC2CC2)cc1-c1cc2cnn(-c3ccccc3Cl)c2n(C)c1=O | – | – | – | – | 1.1 nM | – | 8.7 nM | 0.9 nM | –
